From paper PMC5784828 (Biochemical and biophysical research communications, 2018)

System: MDA-MB-231 cells
Assay: Scratch cell migration assay
Assay type: cell-based
Conditions: 1 μM, MDA-MB-231, 18 hr
Method in brief: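 MDA-MB-231 cells were grown at 37°C, 5% CO2, in high-glucose DMEM with 10% FBS, L-glutamine, penicillin/streptomycin and 15 mM HEPES. A scratch was made in a confluent monolayer, then test compound or 1% DMSO (solvent control) was added in normal growth medium. The same scratch area was photographed at 0 and 18–24 hr. Duplicate or single wells; four independent experiments; images representative.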

CN(C)Cc1cccc(N/C(=C2\C(=O)Nc3cc(C(N)=O)ccc32)c2ccccc2)c1 [BIX02188]
Effect on scratch healing (cell migration): showed inhibition of scratch healing
